A word on the inhibition in vivo: it is the share of the control response that was lost under treatment. A low value points to a weak effect. For orientation: ED50 means the midpoint of the dose-response relation. High values mean weaker potency, low ones greater potency.

The subject of assay [1] is Mus musculus. Briefly: Tested in vivo for inhibition at a dose of 24 mg/kg, p.o. in oral mouse assay. The class given is functional. The method in brief:
(§1)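 Mice (22.5–27.5 g, six per group) received compound orally as a suspension in 5% emulphor. After 30 min they were given [5-³H]-mevalonolactone sc (0.5 μCi/animal) and were killed 30 min later. Livers were saponified and extracted with petroleum ether, and nonsaponifiable dpm was counted. Inhibition was calculated against incorporation in control animals.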

The test system of assay [2] is Mus musculus. Briefly: Tested in vivo for inhibition at a dose of 40 mg/kg, p.o. in oral mouse assay; Not active. The class given is functional, organism-based. Set-up: dose 40 mg/kg. The procedure, abridged: as §1
Assay [3] concerns Mus musculus. Briefly: Tested in vivo for inhibition at a dose of 40 mg/kg, p.o. in oral mouse assay. The class given is functional. The method in brief:
as §1

For assay [4], the system named is Mus musculus. In words: Effective dose required for 50 percent inhibition of mouse liver squalene synthase at a dose of 40 mg/kg, po.

The source made the active and inactive calls. No cut-off for these calls is given here.

In the case of `C=C(CCC12OC(C(=O)OC)C(O)(C(=O)O)C(C(=O)O)(O1)[C@@H](OC(=O)/C=C/[C@@H](C)C[C@@H](C)CC)[C@H]2O)C(OC(C)=O)[C@H](C)Cc1ccccc1` (some centres undefined), the inhibition in vivo at 24 mg/kg in assay [1] turned out to be 32%.
On to `C=C(CCC12OC(C(=O)O)C(O)(C(=O)OC)C(C(=O)OC)(O1)[C@@H](OC(=O)/C=C/[C@@H](C)C[C@@H](C)CC)[C@H]2O)C(OC(C)=O)[C@H](C)Cc1ccccc1` (some centres undefined), for which the inhibition entry in assay [2] was “inactive”.
Turning to `C=C(CCC12OC(C(=O)OCCC(C)C)C(O)(C(=O)O)C(C(=O)O)(O1)[C@@H](OC(=O)/C=C/[C@@H](C)C[C@@H](C)CC)[C@H]2O)C(OC(C)=O)[C@H](C)Cc1ccccc1` (some centres undefined), the inhibition in vivo at 40 mg/kg in assay [3] was 62%.
`C=C(CCC12OC(C(=O)OCCC(C)C)C(O)(C(=O)O)C(C(=O)OC)(O1)[C@@H](OC(=O)/C=C/[C@@H](C)C[C@@H](C)CC)[C@H]2O)C(OC(C)=O)[C@H](C)Cc1ccccc1` (some centres undefined): the inhibition result in assay [2] was “inactive”.
The molecule `C=C(CCC12OC(C(=O)O)C(O)(C(=O)O)C(C(=O)O)(O1)[C@@H](OC(=O)/C=C/[C@@H](C)C[C@@H](C)CC)[C@H]2O)C(OC(C)=O)[C@H](C)Cc1ccccc1` (some centres undefined) returned an inhibition in vivo at 40 mg/kg in assay [3] of 11%.
`C=C(CCC12OC(C(=O)OCCC(C)C)C(O)(C(=O)OC)C(C(=O)O)(O1)[C@@H](OC(=O)/C=C/[C@@H](C)C[C@@H](C)CC)[C@H]2O)C(OC(C)=O)[C@H](C)Cc1ccccc1` (some centres undefined) showed an ED50 in assay [4] of 18 mg/kg.
With `C=C(CCC12OC(C(=O)O)C(O)(C(=O)OC)C(C(=O)O)(O1)[C@@H](OC(=O)/C=C/[C@@H](C)C[C@@H](C)CC)[C@H]2O)C(OC(C)=O)[C@H](C)Cc1ccccc1` (some centres undefined), 40 mg/kg produced 43% inhibition in vivo in assay [3].
For the molecule `C=C(CCC12OC(C(=O)O)C(O)(C(=O)O)C(C(=O)OC)(O1)[C@@H](OC(=O)/C=C/[C@@H](C)C[C@@H](C)CC)[C@H]2O)C(OC(C)=O)[C@H](C)Cc1ccccc1` (some centres undefined), the inhibition entry in assay [2] was “inactive”.
`C=C(CCC12OC(C(=O)OCc3ccccc3)C(O)(C(=O)O)C(C(=O)O)(O1)[C@@H](OC(=O)/C=C/[C@@H](C)C[C@@H](C)CC)[C@H]2O)C(OC(C)=O)[C@H](C)Cc1ccccc1` (some centres undefined): at 24 mg/kg the inhibition in vivo in assay [1] was 36%.

For the origin of these results see ChEMBL document CHEMBL1127322, “Selective protection and relative importance of the carboxylic acid groups of zaragozic acid A for squalene synthase inhibition” (J Med Chem, 1994).
